Assay results of several laboratories.
Compare with care: the assays were run in different laboratories.
Target: Vascular endothelial growth factor receptor 3 (FLT4, Homo sapiens, UniProt P35916)

SMILES	read-out	action	technique	tested at	endpoint	result
CCOc1cc(-c2nncn2C)ccc1Nc1ncc2cc(C)nc(NCC(C)(C)C)c2n1	enzyme activity	inhibitor	FRET	1 µM	inhibition	23%
O=C(Nc1cnn(-c2csc(C(=O)NC3COC3)c2)c1)Nc1ccccc1Cl	enzyme activity	inhibitor		5 µM	remaining activity	93.5%
COc1cc2ncnc(Nc3ccc(Oc4ccccc4)cc3C)c2cc1OC	enzyme activity	inhibitor		1 µM	inhibition	17%
CNC(=O)c1cc(Oc2ccc(NC(=O)Nc3ccc(Cl)c(C(F)(F)F)c3)cc2)ccn1	cell-free assay			0.5 µM	remaining signal	43%
CCCOc1ccc(OC)c(F)c1C(=O)c1ccc(C(=O)N[C@@H]2CNC[C@H]2NC(=O)c2ccc3[nH]ncc3c2)cc1	enzyme activity	inhibitor		10 µM	remaining activity	8%
O=C(O)c1cc(-c2ccc(C3CCNCC3)cc2)c2ccc(-c3ccc(C(F)(F)F)cc3)cc2c1	cell-free assay		competition with immobilised ligand	1 µM	remaining binding	100%
CCCS(=O)(=O)Nc1ccc(F)c(C(=O)c2c[nH]c3ncc(-c4ccc(Cl)cc4)cc23)c1F	enzyme activity	inhibitor		1 µM	inhibition	< 10%
Cc1cc(NC(=O)c2cccc(S(F)(F)(F)(F)F)c2)cc(-n2ccn3nc(-c4cccnc4)cc23)c1	cell-free assay		competition with immobilised ligand	1 µM	remaining binding	82.3%
CC[C@H](CO)Nc1nc(NCc2ccccc2)c2ncn(C(C)C)c2n1	cell-free assay			0.5 µM	remaining signal	94%
C[C@@H]1CN(c2cc(-c3n[nH]c4ccc(OC5(C)CC5)cc34)ncn2)C[C@H](C)O1	cell-free assay		competition with immobilised ligand	0.1 µM	remaining binding	100%
CC/C(=N\NC(=O)NCc1cccc(O)c1)c1ccc(O)c(C)c1O	enzyme activity	inhibitor		0.1 µM	inhibition	6.1%
Cc1ccc(C(=O)Nc2ccc(CN3CCN(C)CC3)c(C(F)(F)F)c2)cc1C#Cc1cnc2cccnn12	cell-free assay			23.5 nM	remaining signal	35%
Cc1cnc(NC2CCOCC2)nc1-n1cnc(C(=O)NC(CN)c2cc(F)cc(Cl)c2)c1 (centres unmarked)	enzyme activity	inhibitor	radiometric	1 µM	remaining activity	107%
O=C(Nc1cccnn1)N1CCC(=Cc2cccc(Oc3ccc(C(F)(F)F)cn3)c2)CC1	cell-free assay		competition with immobilised ligand	1 µM	remaining binding	80%
CCN(CC)c1ccc(C2=NNC(=O)CC2C)cc1[N+](=O)[O-] (centres unmarked)	enzyme activity	inhibitor		10 µM	remaining activity	111%
O=C(O)[C@H]1[C@H](Cn2nnc3ccccc3c2=O)CC[C@@H]1C(=O)c1ccc(OCCC2CCOCC2)cc1	cell-free assay		competition with immobilised ligand	1 µM	remaining binding	81%
N#CCCc1ccc2c(c1)-c1[nH]c3ccc([N+](=O)[O-])cc3c1CC(=O)N2	cell-free assay			0.5 µM	remaining signal	66.5%
CC(=O)C1=C(C)N(c2cccc(C(F)(F)F)c2)C(=O)N[C@@H]1c1ccc(C#N)nc1	cell-free assay		competition with immobilised ligand	1 µM	remaining binding	100%
Clc1ccc(Nc2nnc(Cc3ccncc3)c3ccccc23)cc1	cell-free assay			0.5 µM	remaining signal	62.8%
Cc1cc(NC(=O)c2cccc3cc(-c4cccc5[nH]nc(N)c45)ccc23)ccc1F	enzyme activity	inhibitor		0.1 µM	activity vs control	1%
